Source: article PMC2775413 (Bioorganic & medicinal chemistry, 2009)

How the values were obtained:
Standard microsome assay = format: in vitro ADME, rat; settings: 37 °C
[1] = Mouse brain uptake study after i.p. injection; format: in vivo; settings: for Brain AUC over the 20-minute experiment compared with 5: i.p., 5 at 3.7 mg/kg
[2] = Anaerobic microsome assay for azide metabolism; format: in vitro ADME, rat
In short: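 Rat liver microsomes, NADPH regenerating system, test azide added from a 100 μM stock. PBS was deoxygenated by N2 bubbling for 15 min. Vials were sealed with septa, the headspace N2-purged and kept under an N2 balloon, and equilibrated at 37 °C. Microsomes were injected through the septum and incubated 0, 10, 20, 40 min. Acetonitrile quench, protein precipitation at 0 °C, supernatant dried, reconstituted in 2% formic acid, HPLC; peak area normalized to t = 0.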

[3] = Metabolism in fresh mouse brain homogenate with NADPH; format: in vitro ADME; settings: PBS pH 7.4, 37 °C, NADPH in excess
In short: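 Three fresh mouse brains were homogenized in PBS pH 7.4 (1 mL per brain) with NADPH regenerating buffers A and B, then pooled. Test compound was added from a 200 μM stock and incubated at 37 °C for 0, 10, 20 and 40 min. Reactions were stopped by heating to 95 °C for 1 min. HPLC with UV at 310 or 260 nm depending on compound; analyte/internal standard peak-area ratio normalized to t = 0.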

[4] = Metabolism of prodrugs in fresh mouse plasma with NADPH regenerating system; format: in vitro ADME; settings: 37 °C; for Metabolism in fresh mouse plasma (prodrug remaining by HPLC): NADPH regenerating system, over 80 minutes

Molecule: Cc1cc(N)nc(C[C@@H]2CNC[C@@H]2OCCNCCc2cccc(F)c2)c1 [Compound 5]
- Amount of compound lost with rat liver microsomes (Standard microsome assay; over 30 minutes, in presence and absence of NADPH): approximately 20%
- Toxicity in mice ([1]; i.p. injection at 3.7 mg/kg): no toxicity was observed

Molecule: CC(=O)N(CCO[C@H]1CNC[C@H]1Cc1cc(C)cc(N)n1)CCc1cccc(F)c1 (racemic) [Compound 6, N-(2-(4-((6-Amino-4-methylpyridin-2-yl)-methyl)pyrrolidin-3-yloxy)ethyl)-N-(3-fluoro-phenethyl)acetamide]
- Time of peak brain concentration ([1]; mouse, i.p. 4.1 mg/kg, 20-minute experiment): 5 min
- Brain AUC over the 20-minute experiment compared with 5 ([1]; mouse): roughly the same

Molecule: COC(=O)N(CCO[C@H]1CNC[C@H]1Cc1cc(C)cc(N)n1)CCc1cccc(F)c1 (racemic) [Compound 7, Methyl 2-(4-((6-amino-4-methylpyridin-2-yl)-methyl)pyrrolidin-3-yloxy)ethyl(3-fluoro-phenethyl)carbamate]
- Tmax ([1]; mouse, plasma, ip, 4.3 mg/kg): 5 min

Molecule: Cc1cc(-c2ccccc2)nnc1NCCN1CCOCC1 [minaprine, reference compound]
- Concentration remaining with microsomes at 20 min (Standard microsome assay; 20 min): not quantifiable
- Metabolism by microsomes under anaerobic conditions ([2]; 37 °C, deoxygenated buffer, nitrogen atmosphere, NADPH): metabolized readily

Molecule: Cc1cc(N)nc(C[C@@H]2CNC[C@@H]2OCCN=[N+]=[N-])c1 (racemic) [Compound 1, 6-((4-(2-Azidoethoxy)pyrrolidin-3-yl)methyl)-4-methyl-pyridin-2-amine]
- Formation of amine from azide (mass spectral analysis of reaction mixtures) ([2]; anaerobic microsome incubation): no peak corresponding to the amine
- Metabolism in mouse brain homogenate (compound amount over time) [3]: did not decrease
- Metabolism in fresh mouse plasma (prodrug remaining by HPLC) [4]: No significant metabolism

Molecule: 1-((S)-1-{2-[2-aminoethyl]phenylamino}-5-nitroguanidinopentan-2-ylcarbamoyloxy)ethyl pivalate [Compound 3]
- Metabolism in mouse brain homogenate (compound amount over time) [3]: decreased over the course of the experiment
- Conversion of prodrug to parent compound (4) in mouse plasma ([4]; HPLC peak of 4 over time): converted to the parent compound
- Metabolism in fresh mouse plasma (prodrug remaining by HPLC) [4]: rapid

Molecule: Cc1cc(N)nc(C[C@@H]2CNC[C@@H]2OCCN(CCc2cccc(F)c2)C(=O)OCc2ccccc2)c1 [Compound 8, Benzyl 2-(4-((6-amino-4-methylpyridin-2-yl)-methyl)pyrrolidin-3-yloxy)ethyl(3-fluoro-phenethyl)carbamate]
- Peak plasma concentration ([1]; mouse, i.p. 5.1 mg/kg, 20-minute experiment): around 1 μM
- Brain AUC over the 20-minute experiment compared with 5 ([1]; mouse): much lower
